Results: ChEMBL document CHEMBL4390662, “Design, synthesis and biological evaluation of novel α-acyloxy carboxamides via Passerini reaction as caspase 3/7 activators” (Eur J Med Chem, 2019)
Values after ≈ are worked out from the molar mass of the structure shown. Active and inactive are the calls of the source. The rule behind the calls is not given here.

Assays:
[1] = tested on: MCF7; test: Induction of apoptosis in human MCF7 cells assessed as late apoptotic cells level at IC50 incubated for 72 hrs by annexin V/propidium iodide staining based flow cytometry (reference value: 0.01%); type: functional
[2] = tested on: NFS-60; test: Induction of apoptosis in mouse NFS60 cells assessed as late apoptotic cells level at IC50 incubated for 72 hrs by annexin V/propidium iodide staining based flow cytometry (reference value: 0.01%); type: functional
[3] = tested on: WI-38; test: Cytotoxicity against human WI38 cells assessed as cell growth inhibition incubated for 72 hrs by MTT assay; type: cell-based; details: for IC50: Homo sapiens, WI-38, 72 h; for EC100: human, wi-38, 72 h
Summary of the method: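 Wi-38 fibroblasts grown in DMEM with 10% FBS and seeded at 5×10^3 per well. Attachment 24 h, then serial concentrations for 72 h at 37°C, 5% CO2. MTT stock (5 mg/mL) added for 3 h at 37°C, DMSO solubilization, absorbance at 570 nm. IC50 estimated.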

[4] = tested on: HepG2; test: Induction of apoptosis in human HepG2 cells assessed as total apoptotic cells at IC50 incubated for 72 hrs by annexin V/propidium iodide staining based flow cytometry (reference value: 0.169 +/- 0.02%); type: functional
[5] = tested on: MCF7; test: Induction of apoptosis in human MCF7 cells assessed as late apoptotic cells at IC50 incubated for 72 hrs by annexin V/propidium iodide staining based flow cytometry (reference value: 0.01 +/- 0.001%); type: functional
[6] = tested on: MCF7; test: Induction of apoptosis in human MCF7 cells assessed as total apoptotic cells at IC50 incubated for 72 hrs by annexin V/propidium iodide staining based flow cytometry (reference value: 0.48 +/- 0.01%); type: functional
[7] = tested on: NFS-60; test: Induction of apoptosis in mouse NFS60 cells assessed as caspase 3/7 activity using DEVD aminoluciferin as substrate at IC50 after 24 hrs […] relative to control; type: functional
Summary of the method: (§1)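 Caspase 3/7 activation measured with Caspase-Glo 3/7 kit using a luminogenic caspase-cleavable substrate. […] Reported as percent activation, mean ± SEM.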

[8] = tested on: HepG2; test: Induction of apoptosis in human HepG2 cells assessed as necrotic cells level at IC50 incubated for 72 hrs by annexin V/propidium iodide staining based flow cytometry (reference value: 0.87%); type: functional
[9] = tested on: HepG2; test: Induction of apoptosis in human HepG2 cells assessed as early apoptotic cells at IC50 incubated for 72 hrs by annexin V/propidium iodide staining based flow cytometry (reference value: 0.78 +/- 0.09%); type: functional
[10] = tested on: MCF7; test: Induction of apoptosis in human MCF7 cells assessed as early apoptotic cells at IC50 incubated for 72 hrs by annexin V/propidium iodide staining based flow cytometry (reference value: 0.47 +/- 0.01%); type: functional
[11] = tested on: HepG2; test: Cytotoxicity against human HepG2 cells assessed as cell growth inhibition incubated for 72 hrs by MTT assay; type: functional, cell-based; details: HepG2, 72 h
Summary of the method: (§2)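 Cells grown in RPMI-1640 with 10% FBS and seeded at 5×10^3 per well. After 24 h, serial concentrations given for 72 h at 37°C, 5% CO2. Then 5 mg/mL MTT stock added for 3 h, formazan dissolved in DMSO, A570 read. IC50 calculated from the curves.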

[12] = tested on: HepG2; test: Induction of apoptosis in human HepG2 cells assessed as late apoptotic cells level at IC50 incubated for 72 hrs by annexin V/propidium iodide staining based flow cytometry (reference value: 0.1%); type: functional
[13] = tested on: MCF7; test: Induction of apoptosis in human MCF7 cells assessed as caspase 3/7 activity using DEVD aminoluciferin as substrate at IC50 after 24 hrs […] relative to control; type: functional; summary of the method: as §1
[14] = tested on: NFS-60; test: Induction of apoptosis in mouse NFS60 cells assessed as early apoptotic cells at IC50 incubated for 72 hrs by annexin V/propidium iodide staining based flow cytometry (reference value: 0.02 +/- 0.01%); type: functional
[15] = tested on: MCF7; test: Induction of apoptosis in human MCF7 cells assessed as early apoptotic cells level at IC50 incubated for 72 hrs by annexin V/propidium iodide staining based flow cytometry (reference value: 0.01%); type: functional
[16] = tested on: NFS-60; test: Cytotoxicity against mouse NFS60 cells assessed as cell growth inhibition incubated for 72 hrs by MTT assay; type: functional, cell-based; details: NFS-60, 72 h; summary of the method: as §2
[17] = tested on: MCF7; test: Induction of apoptosis in human MCF7 cells assessed as necrotic cells level at IC50 incubated for 72 hrs by annexin V/propidium iodide staining based flow cytometry (reference value: 0.48%); type: functional
[18] = tested on: NFS-60; test: Induction of apoptosis in mouse NFS60 cells assessed as total apoptotic cells at IC50 incubated for 72 hrs by annexin V/propidium iodide staining based flow cytometry (reference value: 0.495 +/- 0.01%); type: functional
[19] = tested on: NFS-60; test: Induction of apoptosis in mouse NFS60 cells assessed as late apoptotic cells at IC50 incubated for 72 hrs by annexin V/propidium iodide staining based flow cytometry (reference value: 0.015 +/- 0.01%)
[20] = tested on: NFS-60; test: Induction of apoptosis in mouse NFS60 cells assessed as necrotic cells level at IC50 incubated for 72 hrs by annexin V/propidium iodide staining based flow cytometry (reference value: 0.01%); type: functional
[21] = tested on: HepG2; test: Induction of apoptosis in human HepG2 cells assessed as caspase 3/7 activity using DEVD aminoluciferin as substrate at IC50 after 24 hrs by fluorescence assay relative to control; type: functional; summary of the method: as §1
[22] = tested on: HepG2; test: Induction of apoptosis in human HepG2 cells assessed as viable cells level at IC50 incubated for 72 hrs by annexin V/propidium iodide staining based flow cytometry (reference value: 98.97%); type: functional
[23] = tested on: HepG2; test: Induction of apoptosis in human HepG2 cells assessed as early apoptotic cells level at IC50 incubated for 72 hrs by annexin V/propidium iodide staining based flow cytometry (reference value: 0.05%); type: functional
[24] = tested on: MCF7; test: Induction of apoptosis in human MCF7 cells assessed as viable cells level at IC50 incubated for 72 hrs by annexin V/propidium iodide staining based flow cytometry (reference value: 99.5%); type: functional
[25] = tested on: HepG2; test: Induction of apoptosis in human HepG2 cells assessed as late apoptotic cells at IC50 incubated for 72 hrs by annexin V/propidium iodide staining based flow cytometry (reference value: 0.1 +/- 0.001%); type: functional
[26] = tested on: NFS-60; test: Induction of apoptosis in mouse NFS60 cells assessed as early apoptotic cells level at IC50 incubated for 72 hrs by annexin V/propidium iodide staining based flow cytometry (reference value: 0.46%); type: functional
[27] = tested on: NFS-60; test: Induction of apoptosis in mouse NFS60 cells assessed as viable cells level at IC50 incubated for 72 hrs by annexin V/propidium iodide staining based flow cytometry (reference value: 99.52%); type: functional
[28] = tested on: Escherichia coli; test: Antimicrobial activity against Escherichia coli ATCC 25922 incubated for 24 hrs by microdilution assay; type: functional; details: ATCC 25922, 24 h
Summary of the method: (§3)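 Two-fold serial dilutions of test solutions made in Mueller Hinton broth and inoculated. Incubated at 37°C for 24 h. MIC taken as the lowest concentration with no growth. Ciprofloxacin is the antibacterial reference, fluconazole the antifungal one, and DMSO the blank.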

[29] = tested on: Staphylococcus aureus; test: Antimicrobial activity against Staphylococcus aureus ATCC 25923 incubated for 24 hrs by agar well diffusion assay; type: functional
Summary of the method: (§4)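 Nutrient agar spread with 100 µL inoculum: bacteria at 1×10^8 CFU/mL, fungi at 1×10^6 CFU/mL. 10 mm wells loaded with 100 µL of compound in DMSO (final 1 mg/mL). Bacteria incubated 24 h at 37 °C, fungi 48 h at 28 °C. Inhibition zones measured in mm. Ciprofloxacin and fluconazole standards at 1 mg/mL, DMSO negative control.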

[30] = tested on: Candida albicans; test: Antimicrobial activity against Candida albicans ATCC 90028 incubated for 24 hrs by microdilution assay; type: functional; summary of the method: as §3
[31] = tested on: Pseudomonas aeruginosa; test: Antimicrobial activity against Pseudomonas aeruginosa ATCC 27853 incubated for 24 hrs by agar well diffusion assay; type: functional; summary of the method: as §4
[32] = Selectivity index, ratio of IC50 for human WI38 cells to IC50 for human MCF7 cells; type: toxicity; details: WI38 cells versus MCF7 cells, read-out: Ratio IC50
Summary of the method: (§5)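 SI calculated as IC50 on normal Wi-38 fibroblasts divided by IC50 on the cancer cell line. Both came from 72 h MTT assays.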

[33] = tested on: Enterococcus faecalis; test: Antimicrobial activity against Enterococcus faecalis ATCC 29212 incubated for 24 hrs by agar well diffusion assay; type: functional; summary of the method: as §4
[34] = tested on: MCF7; test: Cytotoxicity against human MCF7 cells assessed as cell growth inhibition incubated for 72 hrs by MTT assay; type: functional, cell-based; details: MCF7, 72 h; summary of the method: as §2
[35] = tested on: Staphylococcus aureus; test: Antimicrobial activity against Staphylococcus aureus ATCC 25923 incubated for 24 hrs by microdilution assay; type: functional; summary of the method: as §3
[36] = Selectivity index, ratio of IC50 for human WI38 cells to IC50 for mouse NFS60 cells; summary of the method: as §5
[37] = Selectivity index, ratio of IC50 for human WI38 cells to IC50 for human HepG2 cells; type: toxicity; details: WI38 cells versus HepG2 cells, read-out: Ratio IC50; summary of the method: as §5
[38] = tested on: Escherichia coli; test: Antimicrobial activity against Escherichia coli ATCC 25922 incubated for 24 hrs by agar well diffusion assay; type: functional; summary of the method: as §4
[39] = tested on: Candida albicans; test: Antimicrobial activity against Candida albicans ATCC 90028 incubated for 48 hrs by agar well diffusion assay; type: functional; summary of the method: as §4
[40] = tested on: MCF7; test: Potency index, ratio of doxorubicin IC50 to test compound IC50 against human MCF7 cells; type: functional

COc1cccc2c1C(=O)c1c(O)c3c(c(O)c1C2=O)C[C@@](O)(C(=O)CO)C[C@@H]3O[C@H]1C[C@H](N)[C@H](O)[C@H](C)O1 [DOXORUBICIN]
Activity [1]: 18.78% | Activity [2]: 21.62% | IC50 [3]: 26.6 nM | EC100 [3]: 0.0121 µM | Activity [4]: 36.08% | Activity [5]: 20.445% | Activity [6]: 33.974% | Activity [7]: 45.39% | Activity [8]: 11.94% | Activity [9]: 10.59% | Activity [10]: 13.53% | IC50 [11]: 10 nM | Activity [12]: 23.91% | Activity [13]: 42.94% | Activity [14]: 11.379% | Activity [15]: 5.92% | IC50 [16]: 13 nM | Activity [17]: 14.88% | Activity [18]: 34.595% | Activity [19]: 23.215% | Activity [20]: 12.76% | Activity [21]: 48.09% | Activity [22]: 53.61% | Activity [23]: 10.54% | Activity [24]: 60.42% | Activity [25]: 25.49% | Activity [26]: 7.27% | Activity [27]: 58.34%

O=C1OC2(CCCCC2)C(=O)N1c1ccc([N+](=O)[O-])cc1
IC50 [3]: 35 nM | EC100 [3]: 0.006 µM | MIC [28]: 3.53 mM (≈ 1020 µg/mL) | diameter of the inhibition zone (DIZ) [29]: inactive | MIC [30]: inactive | diameter of the inhibition zone (DIZ) [31]: 15 mm | selectivity ratio [32]: 5.38 | diameter of the inhibition zone (DIZ) [33]: inactive | IC50 [11]: 9.4 nM | IC50 [34]: 6.5 nM | MIC [35]: inactive | Ratio IC50 [36]: 3.897 | selectivity ratio [37]: 3.72 | IC50 [16]: 8.98 nM | diameter of the inhibition zone (DIZ) [38]: 15 mm | diameter of the inhibition zone (DIZ) [39]: inactive | Ratio IC50 [40]: 2 - 4
